Test results: the EternaBench riboswitch data

System: MS2 coat protein
Assay: apparent Kd, MS2 coat protein; higher = weaker binding; RNA-MaP array; FMN 200 µM where present
How it was run: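 Green signal was scaled to red-channel RNA signal and control-cluster median Fmax, and the apparent Kd was taken as the median of filtered per-cluster binding-curve fits. The binding series used SNAP-549-labelled MS2 coat protein from 0.7 or 1.5 nM, doubling to 3 µM, on designs transcribed by stalled E. coli RNA polymerase on Illumina sequencing-chip clusters. Each series ran without and then with constant ligand in 100 mM Tris-HCl pH 7.5, 80 mM KCl, 4 mM MgCl2, BSA, DTT, yeast tRNA and Tween-20.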

[1] = designed as: ON switch for flavin mononucleotide, no ligand
[2] = ligand present: flavin mononucleotide, designed as: ON switch for flavin mononucleotide
[3] = designed as: OFF switch for flavin mononucleotide, no ligand
[4] = ligand present: flavin mononucleotide, designed as: OFF switch for flavin mononucleotide

GUAGCAUACCGAGGAUAUUCAUAUAAUAAAUAAACAUGAGGAUCACCCAUGUGGCGAAAGCCUAGGGAGAAGGCGGAAUGCUAC
apparent Kd [1]: 0.24 µM | apparent Kd [2]: 0.0226 µM

CUUUUGUGAGGAUAUCAGUAGUAAUACAAUAGUAUUACUACUGAGAAGGCACAUGAGGAUCACCCAUGUUCUUC
apparent Kd [3]: 0.0255 µM | apparent Kd [4]: 0.0682 µM

UGGGCGUGUGUCAGGAUAUGUGCUCUUCCUAGAGCGUAGAAGGGACAUGAGGAUCACCCAUGUCGAAUUGCCAA
apparent Kd [3]: 0.0174 µM | apparent Kd [4]: 0.0307 µM

GUGGCUAGUGCAGGAUAUCGGCGCGUGUAGUGCCGAGAAGGGCACAUGAGGAUCACCCAUGUGAUCAAUCACUGCUAAGGCCGC
apparent Kd [3]: 0.00519 µM | apparent Kd [4]: 0.00537 µM

ACCAGCUCGUCAGGAUAUACGUCACUGCGUCAGCAGUGUGGUAAGAUCACAUGAGGAUCACCCAUGUAGAAGGGACGAGCUGAU
apparent Kd [3]: 0.0133 µM | apparent Kd [4]: 0.245 µM

UCAUGUUAGCAGGAUAUGCUAUUUAUCUUUUAUGCAGAAGGGCUUACAUGAGGAUCACCCAUGUAUUAAGUCUU
apparent Kd [3]: 0.0189 µM | apparent Kd [4]: 0.0525 µM

CUUUUGUGAGGAUAUCAUUAGUAAAAAAAUAAAAUUACUACUGAGAAGGCACAUGAGGAUCACCCAUGUUCCUC
apparent Kd [3]: 0.0355 µM | apparent Kd [4]: 0.233 µM

UCCUCACAUGAGGAUCACCCAUGUGAGGAUAUCAGCGCGUACGGGUUUCCGUAGUGUUUGAGAAGGCAUUUGGG
apparent Kd [3]: 0.0166 µM | apparent Kd [4]: 0.029 µM

UUACUAUAACAGAAGGGUAGAUAGUAUAUAGAUGCAGGAUAUGUUACAUGAGGAUCACCCAUGUUUCACCCACAUGAGGAUCAC
apparent Kd [3]: 0.032 µM | apparent Kd [4]: 0.0703 µM

CUAGAAAGGACAGGAUAUCGGGAUCGAACACCCGACAUGAGGAUCACCCAUGUCGCAAAAGAUAGCGAGAAGGGUCGGACACAA
apparent Kd [1]: 0.0458 µM | apparent Kd [2]: 0.0141 µM

ACGCAUUGCCUUUGGUAGUGCGUAACAUGAGGAUCACCCAUGUAGGAUAUGGUAGGCUUUGCUUACCAGAAGGACAUUAUAAAC
apparent Kd [3]: 0.0293 µM | apparent Kd [4]: 0.0485 µM

AUUAUGUAAGGAUAUCUUACAUGUGACUUCGGUCACUGUUAAGAGAAGGUACAUGAGGAUCACCCAUGUAUAAC
apparent Kd [3]: 0.0196 µM | apparent Kd [4]: 0.0224 µM

AAUCGGGAGCAGAAGGCAUGUCAUAAGACAUGAGGAUCACCCAUGUAGUUAAGAUGAAAAUCGCAUGAGGAUAUGCUCCCGUAA
apparent Kd [1]: 0.115 µM | apparent Kd [2]: 0.0185 µM

GCUGUCGCAUGAGGAUAUGGUCAGCUUUGCUGACCAGAAGGCAUGUCAAUAGACAUGAGGAUCACCCAUGUAGUAAAGACAGCU
apparent Kd [1]: 0.375 µM | apparent Kd [2]: 0.0339 µM

GUAGCAUACCGAGGAUAUUCAGGGAAUAAAUAAACAUGAGGAUCACCCAUGUGGCGAAAGCCUAGGGAGAAGGCGGAAUGCUAC
apparent Kd [1]: 0.0836 µM | apparent Kd [2]: 0.0215 µM

CGUACUCAAAGAGUACCAAUACGAACAUGAGGAUCACCCAUGUAGGAUAUGCUACUCAAAGAGUAGCAGAAGGACAUGUGCCUA
apparent Kd [3]: 0.0193 µM | apparent Kd [4]: 0.0732 µM

AUAAUUUUAUAUAUCUAUUUAAUCAGAAGGCAUAACAUGAGGAUCACCCAUGUAAAUUAAUGUUAUGAGGAUAUGAUAUGGUUA
apparent Kd [3]: 0.0113 µM | apparent Kd [4]: 0.078 µM

CUGAGCAAUGUAGGAUAUCGACUGGAAUACAGUCGAGAAGGACAUGAGGAUCACCCAUGUCAAUGAGUGAAUAAUAAAGCUCAG
apparent Kd [3]: 0.0207 µM | apparent Kd [4]: 0.118 µM

UUACCUCAUGAGAAGGACAUGAGGAUCACCCAUGUAGGAUAUCGUGGGAGACUGGUAUUGAAUCUUCGGAUUCAAUACCAGUCU
apparent Kd [1]: 0.375 µM | apparent Kd [2]: 0.0297 µM

CGCUACUACCAGAAGGACAUGAGGAUCACCCAUGUAGGAUAUGGGUUACAAGUACCAGUGUAGAGAAACUACGCUACAGUAGCG
apparent Kd [1]: 0.0298 µM | apparent Kd [2]: 0.0083 µM

GCUGACGAUGUAGGAUAUCAGUAUAAUAAAUACUGAGAAGGACAUGAGGAUCACCCAUGUAAAACUCCGUCAGCGAGGAAACUC
apparent Kd [3]: 0.0166 µM | apparent Kd [4]: 0.0194 µM

AUAUAGAUGGUCAGGAUAUGCUAGUGGUAACAGUAGCAGAAGGGACAUGAGGAUCACCCAUGUGGAUACUGCGC
apparent Kd [3]: 0.0254 µM | apparent Kd [4]: 0.0859 µM

UUGUUCUGAGGAUAUACAUGAGGAUCACCCAUGUGUUUCUGCUAGGAGACUAGCGAAUGUAGAAGGCUGUUCUC
apparent Kd [3]: 0.0194 µM | apparent Kd [4]: 0.0199 µM

GUGGUCUGACAUGAGGAUCACCCAUGUGGAAUAAAUACGGGUUAGGAUAUCUUGAGGAUCACCCAAGAGAAGGGAUGGAUGGUC
apparent Kd [1]: 0.1 µM | apparent Kd [2]: 0.106 µM

GUAGUGUAUGUAGGAUAUGCGAAGCAAAGCUUCGCAGAAGGACAUGAGGAUCACCCAUGUAUUGCAGCCUGCAAUCAGGCUGCU
apparent Kd [3]: 0.0422 µM | apparent Kd [4]: 0.184 µM

AAGGAUAGAGGAUAUACAUAGAUACAGAUUCAUGUGGUCCUACAUGAGGAUCACCCAUGUAGAAGGCUAUCCUA
apparent Kd [3]: 0.24 µM | apparent Kd [4]: 0.0568 µM

UCGUUCCGUGUAGGAUAUUGGCCUUCUCUGGGCCGAGAAGGACAUGAGGAUCACCCAUGUAUGUUAUUAUCGCGCGUGGCGCAU
apparent Kd [3]: 0.0269 µM | apparent Kd [4]: 0.0849 µM

UCAGGCUUCGAGAAGGACAUGAAUCGUAGCAUUGCUACGAUGAAUUAUACAUGAGGAUCACCCAUGUAGGAUAUCGGAGUCUGC
apparent Kd [4]: 0.00634 µM

UCUGCAUAGUCAGGAUAUGCAAAAUUUAUUUUCUUCGGAAAAUAAAUAACAUGAGGAUCACCCAUGUAGAAGGGACUGUGCAGA
apparent Kd [3]: 0.0169 µM | apparent Kd [4]: 0.0147 µM

AUUAUAUAGUUAGGAUAUUGAUUAUUAUUUUAACAUGAGGAUCACCCAUGUAGCCUUAUGUAUAACAAGAAGGAACAUUUAUUA
apparent Kd [3]: 0.114 µM | apparent Kd [4]: 0.132 µM

UGCCGUAGAGGAUAUACAUAGAAAUAGAUUCAUGUAAAACUACAUGAGGAUCACCCAUGUAGAAGGCUAUGGCU
apparent Kd [3]: 0.0216 µM | apparent Kd [4]: 0.137 µM

GAUCAACAUGAGGAUCACCCAUGUGAGGAUAUGAUACUAUGUACUUCGGUACAUAGUAUCAGAAGGCACAUUGA
apparent Kd [3]: 0.0872 µM | apparent Kd [4]: 0.367 µM

ACACGGUAUGUAGGAUAUGCAUAGCAUUGCUAUGCAGAAGGACAUGAGGAUCACCCAUGUAUGUAUUCCAUACUAAUCCCGUGU
apparent Kd [3]: 0.00549 µM | apparent Kd [4]: 0.00558 µM

GUGGUCAGACAUGAGGAUCACCCAUGUGGAAUAAAUAAGGGAGAGGAUAUAUAAUAUAGGAUAUAAUAGAAGGCUCGGUUGGUG
apparent Kd [1]: 0.0825 µM | apparent Kd [2]: 0.111 µM

AAAAAAAAAGUAGAGGAUAUCCAAAUGGCUACAUGAGGAUCACCCAUGUGAAGAAAAGCACAUGAGGAGAAGGCUACAAAAAAAAA
apparent Kd [1]: 0.0267 µM | apparent Kd [2]: 0.0135 µM

AAUGGCUGGUGAACUUGGUCACAUGAGGAUCACCCAUGUUAUGAGGAUAUCGCUGCACAUUGACGUGAGAAGGCAUAGCAAGCC
apparent Kd [3]: 0.132 µM | apparent Kd [4]: 0.453 µM

ACAUGAGGAUCACCCAUGUAUUUGUAGGAUAUACUCUAUUGUUUAUUACUCUAGUUAAUAUGUUUGUAGAAGGACAUUACAUGA
apparent Kd [3]: 0.00794 µM | apparent Kd [4]: 0.0108 µM

CCCAGUUAGGAAGGAUAUUGUACAUGAGGAUCACCCAUGUAAUAAAUGAGGAUCACGGAUGUAUACAAGAAGGUCCGGAUAGGC
apparent Kd [3]: 0.0704 µM | apparent Kd [4]: 0.14 µM

AUACUUAAUGAAGGAUAUCUCAGCAUAAACCUGAGAGAAGGUCAUUAUUACAUGAGGAUCACCCAUGUUGUAGUUAAUGGGUAA
apparent Kd [3]: 0.352 µM | apparent Kd [4]: 0.341 µM

UUCAGCUUGACAGGAUAUACAUCACUGCGAAAGCAGUGUAUCUUAAUAACAUGAGGAUCACCCAUGUAGAAGGGUCGAGCUGAA
apparent Kd [3]: 0.0184 µM | apparent Kd [4]: 0.0327 µM

UAGGGUGUACGAGGAUAUGGGCAUUGGUGGAUCUCAGAAGGCGUAUACGCGCGCAGACAUGAGGAUCACCCAUGUACCCGGCUU
apparent Kd [1]: 0.0628 µM | apparent Kd [2]: 0.0236 µM

AGGAGACAUGAGGAUCACCCAUGUGCACGUGGACGAGGAUAUGCUAGUAGAAGAUAGAAUGCAGAAGGCGUAAGAA
apparent Kd [1]: 0.0757 µM | apparent Kd [2]: 0.0768 µM

ACAUGAGGAUCACCCAUGUUAUAUGGGAAUUAAUUUAUUUGUAGAAGGAUGUUUUCUUGUUAGUCAUAGGAUAUACUAUUAAAU
apparent Kd [3]: 0.255 µM | apparent Kd [4]: 0.158 µM

CAUCUCCCUUUUACAUGAGGAUCACCCAUGUUUUCAUAUUGAGAGGAUAUCGUAUUUGGAAACAUCGAGAAGGCUCAUUUGUAU
apparent Kd [1]: 0.536 µM | apparent Kd [2]: 0.175 µM

AGCAGACGAGGAUAUGAUAAAGAUCACAUGAGGAUCACCCAUGUACGCAGGAUACUGCGAUCAGAAGGCGUCUGCU
apparent Kd [3]: 0.013 µM | apparent Kd [4]: 0.0138 µM

AGUAUGAGAGGAUAUACUAAUAAACAUGGAAACAUGAAGGGACAUGAGGAUCACCCAUGUAGAAGGCUCGUACA
apparent Kd [3]: 0.0556 µM | apparent Kd [4]: 0.177 µM

GCAGGCGACCAGAAGGGUGACAUGAGGAUCACCCAUGUAGAUGUGUUCCCGCUUGGGAACCGUCCACAGGAUAUGGUUGGUUAU
apparent Kd [1]: 0.0511 µM | apparent Kd [2]: 0.0538 µM

AUCCUGCGAGGAUAUACAUAGUUUUGUUUGUUUUGUCUCAAACAUGAGGAUCACCCAUGUAGAAGGUGCGUCAC
apparent Kd [3]: 0.155 µM | apparent Kd [4]: 0.13 µM

AGUAACAGAGGAUAUACUAUUUUAUGUGUUUAUUGUUUUAAACAUGAGGAUCACCCAUGUAGAAGGCUGAAUAA
apparent Kd [3]: 0.0294 µM | apparent Kd [4]: 0.0405 µM

GGAGCGAGCACAGGAUAUAGGCUAAAGGCUAGUCUAGAAGGGUGGGAUCAGACAUGAGGAUCACCCAUGUGUGUUUUUGCUCCA
apparent Kd [1]: 0.0863 µM | apparent Kd [2]: 0.686 µM

CUGAUGUCAGGAUAUCAGAAAAGGUGCGAGGACGCACCAAAUGAGAAGGGACAUGAGGAUCACCCAUGUAAAAC
apparent Kd [3]: 0.0223 µM | apparent Kd [4]: 0.139 µM

GUACUCAUGUAAGGAUAUGCAGCCGUUUCGGCUGCAGAAGGUACUAUAAUACAUGAGGAUCACCCAUGUCUCUCGCAUUGCGAG
apparent Kd [1]: 0.465 µM | apparent Kd [2]: 0.0984 µM

CCCAAACUUGGGCUUGGUUGUGCAUAGGAUAUCCUUGGACAUGAGGAUCACCCAUGUACAACUGUGGAGAAGGGUGCAGGACCU
apparent Kd [1]: 0.0391 µM | apparent Kd [2]: 0.0164 µM

GCACGAUAUCAGGAUAUGACUAGCUGCGGCUAGUCAGAAGGGAUGACAUGAGGAUCACCCAUGUGAUCACGUGC
apparent Kd [3]: 0.0576 µM | apparent Kd [4]: 0.0787 µM

GCUACGCCUGACAUGAGGAUCACCCAUGUUAGAUUGUUAUGUCAGGAUAUAGUCUAGAAACUAGACUAGAAGGGAUGUGUAGCU
apparent Kd [1]: 0.872 µM | apparent Kd [2]: 0.112 µM
